This data set in a line: Toxicity liver stage against HepG2, at 10uM. Format: cell-based. Further details: test concentration 10 uM, cell line HepG2-A16-CD81EGFP. As to conditions: human, HepG2-A16-CD81EGFP cells; read-out: INHIBITION
A digest of the protocol: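 Uninfected HepG2-A16-CD81EGFP cells, 3 × 10^3 per well, 1536-well, plated on prespotted compound at 10 μM final, parasite-free screening media added to match infected plates; puromycin 10 μM positive, DMSO 0.5% negative; run in parallel with 48 h PbLuc assay at 37 °C, 5% CO2; viability by CellTiter-Glo luminescence, normalized to controls.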
For the compound `O=C([C@@H]1Cc2[nH]cnc2CN1C(=O)NC1CCCCC1)N1CCCC1`, the cytotoxicity at 10 µM came to 6.06%.

Turning to `CN1C[C@@H](F)[C@@H](OCc2nc3ccc(C#N)cc3[nH]2)C1`, the cytotoxicity at 10 µM was 0.434%.

In the case of `Cc1cc(NCCO)nc(-c2ccccc2O)n1`, the cytotoxicity at 10 µM was determined as 14.1%.

For `O=S(=O)(NCCn1ccc(-c2ccncc2)n1)C1CC1`, the cytotoxicity at 10 µM stood at 0.794%.

Consider `CC(=O)N1CCOC2(CCCN(C(=O)CCN3CCCCC3)C2)C1` (configuration not stated), for which the cytotoxicity at 10 µM is -2.51%.

For `Cc1cc(C)cc(C(=O)N2CCCC3(CCCC(=O)N3C)C2)c1` (configuration not stated), the cytotoxicity at 10 µM was 5.06%.

Regarding `Cc1ccc(N2CC[C@H](O)[C@@H]2Cc2cnn(C)c2)nn1`, the cytotoxicity at 10 µM came out at 0.434%.

`CCOCC1CN(C(=O)c2ccsc2)Cc2nn(C)cc21` (configuration not stated): the cytotoxicity at 10 µM was determined as 3.39%.

As to `CCN(C)c1ncnc2c1CCN(C(=O)c1ccc(C)o1)CC2`, the cytotoxicity at 10 µM was -0.796%.

In the case of `COc1nn(C)c2c1CCCN(C(=O)COc1ccccc1)C2`, the cytotoxicity at 10 µM was determined as 3.91%.

Consider `COc1nn(C)c2c1CCCN(C(=O)c1ccc[nH]1)C2`, for which the cytotoxicity at 10 µM was -0.966%.

Take `CCn1nnc2c1C(COC)CN(C(=O)Cc1ccccn1)C2` (configuration not stated): the cytotoxicity at 10 µM was found to be 4.64%.

In the case of `CN1CC2(CCNCC2)COc2ccccc2S1(=O)=O`, the cytotoxicity at 10 µM was determined as 4.58%.

As to `Cc1ccsc1C(=O)N1CC(C(=O)NC(C)C)C2(CCOCC2)C1` (configuration not stated), the cytotoxicity at 10 µM was -1.49%.

Take `CN(C(=O)Cn1nc(-c2ccccc2)ccc1=O)C1CCS(=O)(=O)C1` (configuration not stated): the cytotoxicity at 10 µM was determined as 1.82%.

With `Cc1ccc(C)c(C(NC(=O)C(C)(C)C)c2cccnc2)c1` (configuration not stated), the cytotoxicity at 10 µM is -3.7%.

Turning to `CCC(C)c1noc(C2CCN(C(=O)c3ccccn3)CC2)n1` (configuration not stated), the cytotoxicity at 10 µM stood at 4.59%.

As for `COCCCNS(=O)(=O)c1cccc(CSC)c1`, the cytotoxicity at 10 µM came out at 11.9%.

Regarding `O=C(NC1CCCC1)c1cnn2c(-c3ccco3)ccnc12`, the cytotoxicity at 10 µM was found to be 10.2%.

Take `CCN1C(=O)C(C)(C)c2cc(NC(=O)c3ccco3)ccc21`: the cytotoxicity at 10 µM is -10.2%.

Turning to `Cc1nc2cc(-c3nccn3C)nn2c(N2CCCC(CO)C2)c1C` (configuration not stated), the cytotoxicity at 10 µM was -4.38%.

For the compound `COc1ccc(Cn2nc(C(N)=O)ccc2=O)c(Cl)c1`, the cytotoxicity at 10 µM is 10.2%.

For the compound `CC(c1ccco1)N(C(=O)COc1ccc(C#N)cc1)C1CC1` (configuration not stated), the cytotoxicity at 10 µM is -6.6%.

Take `COc1ccc(-c2noc(CCC(=O)N3CCOCC3(C)C)n2)cc1`: the cytotoxicity at 10 µM turned out to be 6.99%.

For `Cc1nc2n(n1)CC(NCCCc1nc(-c3cccs3)no1)CC2` (configuration not stated), the cytotoxicity at 10 µM was -4.38%.

Consider `Cc1ccc(-c2ncc(CN3CCN(S(N)(=O)=O)CC3)s2)o1`, for which the cytotoxicity at 10 µM is -3.41%.

As for `CC(CO)NC(=O)Nc1ccc(CC#N)cc1` (configuration not stated), the cytotoxicity at 10 µM is -3.39%.

With `C=C(C)CN(CC)C(=O)c1cc(Cl)ccc1NS(C)(=O)=O`, the cytotoxicity at 10 µM was found to be 7.17%.

`CCN1CCN(C(=O)c2ccc(OC)nn2)c2ccccc21`: the cytotoxicity at 10 µM is -1.78%.

For `COC(=O)c1ccc(Cl)c(S(=O)(=O)Nc2ccc(F)c(C(N)=O)c2)c1`, the cytotoxicity at 10 µM stood at 3.68%.

As to `O=C(c1ccc(NCc2cccc(F)c2)cc1)N1CCCC1`, the cytotoxicity at 10 µM was found to be 10.1%.

With `CC(CS(C)(=O)=O)NC(=O)N1CC2(CCCC2)c2ccccc21` (configuration not stated), the cytotoxicity at 10 µM was -4.34%.

On to `Cc1nnc(CN(Cc2ccco2)Cc2cccc3c2OCO3)n1C`, for which the cytotoxicity at 10 µM is -0.535%.

On to `COCc1ccccc1C(=O)NCC(O)c1ccc(Cl)s1` (configuration not stated), for which the cytotoxicity at 10 µM was -6.63%.

On to `Cc1nc(-c2cccc(C#N)c2)nn1CC1(O)CCCCC1`, for which the cytotoxicity at 10 µM was -2.62%.

`COc1c(C)cnc(CNC(=O)c2cc(C)nc3c2c(C)nn3C)c1C`: the cytotoxicity at 10 µM was -1.28%.

As to `CC(C)(C)OC(=O)NCC1CCCCN1Cc1cccnc1` (configuration not stated), the cytotoxicity at 10 µM is -0.502%.

Regarding `CC(C)(C)OC(=O)NC(C)(C)c1noc(CSc2nncs2)n1`, the cytotoxicity at 10 µM was determined as 16.6%.

For `OCC1(NCc2cnc(-c3ccccn3)s2)CCOCC1`, the cytotoxicity at 10 µM amounted to 9.32%.

Turning to `COCC(=O)NC1CCCN(c2ccc(C)cc2)C1=O` (configuration not stated), the cytotoxicity at 10 µM is -0.82%.

Turning to `C[S+]([O-])c1ccc(NC(=O)CC2=CCCCC2)cc1` (configuration not stated), the cytotoxicity at 10 µM was determined as 0.304%.

For `CC(C)CCN(C(=O)c1cc2c([nH]c1=O)CCCC2=O)C1CC1`, the cytotoxicity at 10 µM was -2.98%.

For the compound `Cc1nc2sccn2c1CNc1cc(C(=O)O)ccc1F`, the cytotoxicity at 10 µM stood at 4.59%.

`CCc1cnc(CNc2ccc(C(=O)NCc3ccco3)cc2C)o1`: the cytotoxicity at 10 µM was -0.375%.

On to `CC(C)c1nsc(N2CCS(=O)(=O)CC2)n1`, for which the cytotoxicity at 10 µM was -2.41%.

With `CS(=O)(=O)NC1CCN(C(=O)c2[nH]c3ccc(Cl)cc3c2Cl)CC1`, the cytotoxicity at 10 µM came out at 16.3%.

Take `O=C(CNc1ccc(OCC2CCOCC2)cc1)NCc1ccco1`: the cytotoxicity at 10 µM was determined as 3.43%.

For `COCCOc1ncccc1NCc1nc2ccccc2n1C`, the cytotoxicity at 10 µM turned out to be 5.95%.

For `COC(=O)CN(Cc1ccccc1C)C(=O)CCCNC(=O)C1CC1`, the cytotoxicity at 10 µM was -13.4%.

On to `CN(C)CCN1CCO[C@@H]2CCN(C(=O)c3cccn3C)CC[C@H]21`, for which the cytotoxicity at 10 µM was 7.17%.

Turning to `CN1CCC(Cc2noc(-c3cn(Cc4ccccc4Cl)nn3)n2)CC1`, the cytotoxicity at 10 µM was -3.28%.

Take `CS(=O)(=O)Cc1nc(C2CC2)nn1-c1ccccn1`: the cytotoxicity at 10 µM came to 1.87%.

As to `O=C(N[C@H]1CN(C2CCOCC2)C[C@@H]1C1CC1)c1cc(O)no1`, the cytotoxicity at 10 µM is 8.4%.

As for `Cc1cc(CN2CC[C@@H]3[C@@H](CCC(=O)N3CCc3c[nH]cn3)C2)oc1C`, the cytotoxicity at 10 µM was -0.466%.

As to `CN1CCCN(C(=O)c2nc3sccn3c2-c2ncc[nH]2)CC1`, the cytotoxicity at 10 µM was -4.34%.

For the compound `O=C1CCCN1CCCNCc1cc(O)c2cccc(F)c2n1`, the cytotoxicity at 10 µM is -1.16%.

Consider `CC(C)Cc1ncc2c(n1)CN(c1cc(N)nc(N)n1)C2`, for which the cytotoxicity at 10 µM is -6.27%.

As for `CN(C)CCN1CC2(CCN(C(=O)c3cnccn3)CC2)OC1=O`, the cytotoxicity at 10 µM worked out at 9%.

As for `O=C(C1NCCc2[nH]cnc21)N1CCC2(CC1)CNc1ccccc12` (configuration not stated), the cytotoxicity at 10 µM is 1.04%.

Take `O=C(CCn1cc(Cl)cn1)N1CCCC(O)(CO)CC1` (configuration not stated): the cytotoxicity at 10 µM was -145%.

As for `COCCN(Cc1sccc1C)C(=O)c1c(O)cccc1F`, the cytotoxicity at 10 µM is -137%.

As for `Cc1ocnc1C(=O)N1CCC(c2nccn2Cc2ccncc2)CC1`, the cytotoxicity at 10 µM is -8.26%.

`CCc1nc(C)c([C@H]2CN(C)C[C@@H]2C(=O)NC(C)(C)c2ccccc2)[nH]1`: the cytotoxicity at 10 µM came out at 2.12%.

As for `O=C(C(O)c1ccccc1Cl)N1CCCN(Cc2cccnc2)CC1` (configuration not stated), the cytotoxicity at 10 µM was 5.5%.

For the compound `O=C(c1ccc2ccccc2c1)C1CCCN(C(=O)Cn2cncn2)C1` (configuration not stated), the cytotoxicity at 10 µM came out at 2.6%.

As to `COc1ccnc(N2C[C@@H](NS(=O)(=O)N(C)C)[C@H](C(C)C)C2)n1`, the cytotoxicity at 10 µM was -144%.

With `O=C(c1ccoc1)N1CCC(Nc2cccnn2)CC1`, the cytotoxicity at 10 µM was -5.85%.

For the compound `Cn1c(CN2CCOC(CNc3cccnn3)C2)nnc1C1CC1` (configuration not stated), the cytotoxicity at 10 µM was found to be 5.18%.

`Cc1cnc(C(=O)N2CCCCC2c2nc(C)cs2)cn1` (configuration not stated): the cytotoxicity at 10 µM is -15.3%.

As to `CC(C(=O)NCCCN1CCN(c2ccccc2)CC1)n1cncn1` (configuration not stated), the cytotoxicity at 10 µM is -5.93%.

Take `Cc1noc(C)c1CN1CCCC1c1c(C)nn(C)c1Cl` (configuration not stated): the cytotoxicity at 10 µM is -2%.

`CN(CC(=O)N1CCC(COc2ccccc2)CC1)c1cnccn1`: the cytotoxicity at 10 µM was -10.7%.

For `Cc1nc(CN2CCCN(C(=O)c3cnccn3)CC2)cs1`, the cytotoxicity at 10 µM was -9.51%.

In the case of `COc1cc(C(=O)N2CCCC(n3cncn3)C2)ccc1C` (configuration not stated), the cytotoxicity at 10 µM was -3.86%.

For the compound `CCOCC(O)CN1CCN(C(=O)Cc2cccc(Cl)c2)CC1` (configuration not stated), the cytotoxicity at 10 µM was -7.69%.

On to `Cn1cc(C(=O)NCC2CCN(C(=O)NC3CC3)CC2)cn1`, for which the cytotoxicity at 10 µM turned out to be 2.05%.

For `COc1ccc(CC(=O)N2CCC(Nc3ccc(C)nn3)CC2)cc1`, the cytotoxicity at 10 µM is -5.34%.

As for `CC(C)c1nc(CN(C)C2CCN(CCc3ccncc3)C2)no1` (configuration not stated), the cytotoxicity at 10 µM was -28.4%.

`CCc1nc(CN(C)C2CCN(CCCOc3ccccc3)C2)no1` (configuration not stated): the cytotoxicity at 10 µM amounted to 0.141%.

For the compound `CCC1CCCCN1C(=O)c1ccnc(N(C)C)c1` (configuration not stated), the cytotoxicity at 10 µM is -0.743%.

`CC(=O)N(Cc1ncc(C)o1)C1CCN(Cc2cc(C)on2)C1` (configuration not stated): the cytotoxicity at 10 µM is -5.03%.

Regarding `CCc1nnc(CNC2CCCN(Cc3noc(C4CC4)n3)C2)o1` (configuration not stated), the cytotoxicity at 10 µM is -5.46%.

For `Cc1cc(CN(C)C(=O)c2ccc(F)cc2F)no1`, the cytotoxicity at 10 µM is -6.47%.

Take `CCCc1n[nH]c(C2CN(C(=O)c3ccco3)CCO2)n1` (configuration not stated): the cytotoxicity at 10 µM is -2.7%.

Take `CCOc1ccc(Cl)c(C(=O)N(C)C)n1`: the cytotoxicity at 10 µM was -11.3%.

With `COc1cccc(COCC(=O)N2CCN(CC(C)(C)O)CC2)c1`, the cytotoxicity at 10 µM was -5.64%.

On to `c1cnn(CC2CN(Cc3nc(-c4ccsc4)no3)CCO2)c1` (configuration not stated), for which the cytotoxicity at 10 µM was -8.06%.

For the compound `CN(C)CCNC(=O)C1Cc2nc(-c3ccsc3)sc2N1CC1CC1` (configuration not stated), the cytotoxicity at 10 µM came out at 3.54%.

Turning to `O=C1N(Cc2cccc(F)c2)CCC12CCN(c1ccccn1)CC2`, the cytotoxicity at 10 µM was -1.16%.

As to `CNC(=O)CN1CCOCC2(C1)CN(C(=O)C(C)C)CCO2` (configuration not stated), the cytotoxicity at 10 µM is -0.182%.

Turning to `CC(C)CN1CCC2(CCN(Cc3ccc(F)cc3)CC2)C1=O`, the cytotoxicity at 10 µM was found to be 5.71%.

Consider `O=C(c1ccnnc1)N1C[C@H](Oc2ccccn2)[C@H]2OCCC[C@H]21`, for which the cytotoxicity at 10 µM was -0.00736%.

For `Cc1cc(C(=O)N2CCc3nc(C4CCCN4)ncc3C2)cs1` (configuration not stated), the cytotoxicity at 10 µM turned out to be 2.56%.

For `COCC(=O)N1CCO[C@H]2[C@H](OCc3cccnc3)CC[C@@H]21`, the cytotoxicity at 10 µM is -2.01%.

Take `O=C(C1CCCCC1)N1C[C@@H]2CCN(c3cnccn3)C[C@@H]2C1`: the cytotoxicity at 10 µM came out at 5.68%.

As for `CC1CCN(c2nc3cn(C4CCS(=O)(=O)C4)c(=O)c-3c[nH]2)CC1` (configuration not stated), the cytotoxicity at 10 µM is -14.2%.

As to `COc1cc(C(=O)N2C[C@@H]3CC[C@H]2CN(Cc2cscn2)C3)ccn1`, the cytotoxicity at 10 µM was 3.2%.

(Values after ChEMBL document CHEMBL4513216, “Probing the Open Global Health Chemical Diversity Library for Multistage-Active Starting Points for Next-Generation Antimalarials” (ACS Infect Dis, 2020).)
